# Source: ChEMBL document CHEMBL1131528, “Effect of steroids on DNA synthesis in an in vitro replication system: initial quantitative structure-activity relationship studies and construction of a non-estrogen receptor pharmacophore” (J Med Chem, 1998)
# Legend:
# [1] = tested on: Nucleic Acid; assay: (§1) The compound was tested in vitro for its ability to initiate DNA replication; assay type: nucleic-acid assay; details: Homo sapiens
# Method in brief: (§2)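 Steroid dissolved in 100% ethanol, diluted with water (final ethanol ≤0.1%), tested at 10 nM in a HeLa cell extract in vitro replication system (extracts estrogen and progesterone receptor-negative) with plasmid template pX24 (hamster DHFR origin) or 30.4 (random human cDNA fragment). Compound preincubated with template DNA and precursor nucleotides, then remaining components added to start replication. DNA purified; synthesis measured by DpnI resistance assay with phosphoimager densitometry; expressed as % of untreated control, mean ± SD of at least two experiments.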
# [2] = tested on: Nucleic Acid; assay: as §1; assay type: functional; details: Homo sapiens; method in brief: as §2
smiles,measurement,setting,value
COc1c(O)ccc2c1CC[C@@H]1[C@@H]2CC[C@]2(C)C(=O)CC[C@@H]12,DNA,[1],53%
CC(=O)[C@H]1CC[C@H]2[C@@H]3CCC4=CC(=O)CC[C@]4(C)[C@H]3CC[C@]12C,DNA,[1],115%
C[C@]12CC[C@@H]3c4ccc(O)cc4CC[C@H]3[C@@H]1CC(=O)[C@@H]2O,DNA,[2],99%
COc1ccc2c(c1OC)CC[C@@H]1[C@@H]2CC[C@]2(C)C(=O)CC[C@@H]12,DNA,[1],63%
"C[C@]12CC[C@H]3C(CCC4=CC(=O)CC[C@@]43C)[C@@H]1CC[C@@H]2O (single isomer, unassigned)",DNA,[2],72%
C[C@]12CC[C@@H]3c4ccc(O)cc4CC[C@H]3[C@@H]1C[C@@H](O)C2=O,DNA,[1],150%
"C[C@]12CC[C@@H]3c4ccc(O)c(O)c4CCC3[C@@H]1CC[C@@H]2O (single isomer, unassigned)",DNA,[2],53%
"C[C@]12CC[C@@H]3c4cc(O)c(O)cc4CCC3[C@@H]1CC[C@@H]2O (single isomer, unassigned)",DNA,[2],52%
C[C@]12CC[C@@H]3c4ccc(O)cc4CC[C@H]3[C@@H]1C[C@@H](O)[C@@H]2O,DNA,[2],144%
same,DNA,[1],118%
C[C@]12CC[C@@H]3c4ccc(O)cc4CC[C@H]3[C@@H]1C[C@@H](O)[C@H]2O,DNA,[2],103%
C[C@]12CC[C@@H]3c4cc(O)c(O)cc4CC[C@H]3[C@@H]1CCC2=O,DNA,[1],92%
C[C@]12CC[C@@H]3c4ccc(O)cc4CC[C@H]3[C@@H]1CCC2=O,DNA,[1],108%
C[C@]12CC[C@@H]3c4ccc(O)cc4CC[C@H]3[C@@H]1C[C@H](O)[C@H]2O,DNA,[2],200%
